# From the RNAGym collection of RNA variant scans (doi:10.1126/science.aae0568)
# Fewer inactive variants are shown than the library holds.
# B1: tRNA (parent)
# chain: GUUCCGUUGGCGUAAUGGUAACGCGUCUCCCUCCUAAGGAGAAGACUGCGGGUUCGAGUCCCGUACGGAACG
# Variants of: B1
# Test: yeast fitness relative to wild type (ratio to wild type); higher = fitter; tRNA-Arg(CCU), competitive growth, 37 C, YPD
# In short: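 A pool of Saccharomyces cerevisiae strains, each with a tRNA-Arg(CCU) gene variant at the native genomic locus, was competed in YPD at 37°C for 24 hours across six parallel replicates. The variants had been chemically synthesised at a 3% per-site mutation rate over 69 sites, and gene amplicons before and after competition were read by 100-nucleotide paired-end sequencing. Darwinian fitness relative to wild type rested on changes in genotype frequencies. Genotypes required ≥ 100 starting reads, and estimates < 0.5 were set to 0.5.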
row,Variant,yeast fitness
1,GUUGGGUUGACGUAAUGAUAACGCGUCUCCCUCCUAAGGAGCAGACUGCGGGUUCGAGUCCCGUACGGAACG,≤ 0.5
2,GUUGCGUUGGAGUAAUGGUAACGCGUCUCGCUCCUAAGGAGAAGACUGCGGGUUCGAGUCCCGUGUGGAACG,≤ 0.5
3,GUUGGGUUGGCGUAAUGGUAACGCGUCUCCCUCCUAAGGAGAGGACUGCGGGUUCGAGUCCCGUACGGAACG,0.556
4,GUUGCGUUGGCGUAAUGGUAACGCGUCUCCCUCCUAAGGAGAAGACUGCGGGUUCGAGUCCCGUACGGUCCG,0.771
5,GUUGGGUUGGCGUAAUGGUAACGCGUCUCCCUCCUAAGGAGAAGACUGCGGGUUCAAGUCCCGUACGGCACG,≤ 0.5
6,GUUGCGUUGGCGUAAUGGUAACGCGUCUCCCUCCUAAGGAGAAGACUGCGGGUUCGAGUCCCGUACGGUACG,0.775
7,GUUGCGUUGGCGUAAUGGUAACGCGUCUCCCUCCUAAGGAGAUGACUGCGGGUUCGAGUCCCGUACGGAACG,0.856
8,GUUGAGUUGGUGUAAUGGUAACGCGUGUCCCUCCUAAGGAGAAGACUGCGGGUUCGAGUCCCGUUCGUAACG,≤ 0.5
9,GUUGGGUUGGUGUAAUGGUAACGCGUCUCCCUCCUAAGGAGAAGACUGCGGGUUCAAGUCACGUACGGAACG,≤ 0.5
10,GUUGUGUAGGCAUAAUGGUAACGCGUCUCCCUCCUAAGGAGAAGACUACGGGUUCGAGUCCCGUACGGCACG,≤ 0.5
11,GUUGUGUUGGCGUAAUGGUAACGCGUCUCCCUCCUAAGGAGAAGACUGCGGGUUCGAGUCCCGUACGAAACG,0.602
12,GUUGUGUUGGCGUAAUGGUAACGCGUCUCCCUCCCAUGGAGAAGACUGCGGGUUCGAGUCACGUACGGAACG,≤ 0.5
13,GUUGUGUUGGAGUAAUGGUAACGCGUCUCCCUCCUAAGGAGAAGAAAGCGGGAUCGAGUCCCGUACGGAACG,0.566
14,GUUGGGUUGGCGUUAUGGUAACGCGUCUCCCUCCUAAGGAGAAGACUGGGGGUUCGUGUCCCAUACAGAACG,0.631
15,GUUGUGUUGGCCUAAUGGUAACGCGUCUCCCUCCUAAGGAGAAGACUGCGGGUUCGAGUCCCGUACGGAACG,≤ 0.5
16,GUUGUGUUGGCGUAAUGGUAACGCGUCUCCCUCCUAAGGAGGAGACUGCGGGUUCGAGUCCCGUACAGAACG,≤ 0.5
17,GUUGGGUUGGCGUUAUGGUCACGCGUCUCCCUCGUACGGAGAAGACUGUGGGUUCGAGUCCCGUACGGAACG,0.559
18,GUUGGGUUGGCGUAAUGGUAACGCGGCUCCCUCCUAAGGAGAAGCCUGCGGGUUCGAGUCCCGUACAGAACG,0.664
19,GUUGCGUUGGCGUAAUGGUAACGCGUCUCCCUCCUAAGGAGAAGUCUGCGGGUUCGAGUCCCGUACGGACCG,0.808

row,Variant,yeast fitness
1,GUUGCGUUGGCGUAAUGGUAACGCGUCUCCCUCCUAAGGAGAAGCCUGCGGGUUCGAGUCCCGUACGGAACG,0.767
2,GUUGCGUUGGAGUCAUGGUAACGCGUCUCCCUCCUAAGGAGAAGACUGCGGGUUCGAGUCCCGUACGGAACG,≤ 0.5
3,GUUGUGUUGGCGUAAUGGUAACGCGUCUCCCUCCUAAGGAGAAGACUGCGGGUUCGAGUCCCGUGCGGACCG,≤ 0.5
4,GUUGUGUUGGCGUAAAGGUAACGCGUCUCCCUCAUAAGGAGAAGACUGCGGGUUCGAGUCCCGUACGCAACG,0.508
5,GUUGAGUUGGUGUAAUGCUAACGCGUCUCCCUCCUAAGGAGAAGAGUGCGGGUUCGAGUCCCGUACGGAACG,≤ 0.5
6,GUUGCGUUGGCGUAAUGGUAACGCGUCUCCCUCCUAAGGAGAAGACUGCGGGUUCGAGUCCCGUACGGAUCG,0.806
7,GUUGCGUUGGCGUAAUGGUAACGCGUCUCCCUCCUAAGGAGAAGACUGCGGGUUCGAGUCCCGUACGGAGCG,0.909
8,GUUGCGUUGGCGUAAUGGUAACGCGUCUCCCUCCUAAGGAGAAGACUGCGGGUUCGAGUCCCGUACGGACCG,1.08
9,GUUGGGUUGGCGUUAUGGUAACGCGUCUCCCUCCUAAGGAGAAGAGUGCGGGUUCGAGUCCCGUACGGUACG,≤ 0.5
10,GUUGAGUUGGCGUAAUGGUAACGUGUCUCCCUCCUAAGGAGAAGACUGCGGGUUCGAGUCCCGUACGGAACG,≤ 0.5
11,GUUGCGUUGGCGUAAUGGUAACGCGUCUCCCUCCUAAGGAGAAGACUGCGGGUUCGAGUCCCGUCCGGAACG,0.733
12,GUUGCGUUGGAGUAAUGGUAACGCGUCUCCCUCCUAAGGAGUAGACUGCGGGUUCGAGUCCCGUACGGAACG,≤ 0.5
13,GUUGUGUUGGCGAAAUGGUAACGCGUCUCCCUCCUAAGGAGUAGACUGCGGGUUCGAGUCUCGUACGGAACG,≤ 0.5
14,GUUGUGUUGGCGUAAUGGUAACGCGUCUCCCUCCUAAGGAGAAGACUGAGGGUUCGAGUCCCGUACGGACCG,0.529
15,GUUGCGUUGGAGUAAUGGCAACCCGUCUCCCUCCUAAGGAGAAGACUGCGGGUUCGAGUCCCGUACGGAACG,0.524
16,GUUGUGUUGGCGUAAUGGAAACGCGUCUCCCUCCUAAGGAGAAGACUGCGGGUUGGAGUCCCGAACGGAACG,≤ 0.5
17,GUUGUGUUGGCGUAAUGGUAACGCGUCUCCCUCCUAAGGAGAACACUGCGGGUUCGAGUCCCAUACUGAACG,≤ 0.5
18,GUUGCGUUGGCGUAAUGGUAACGCGUCUCCCUCCUAAGGAGAAGGCUGCGGGUUCGAGUCCAGUACGGAACG,0.554
19,GUUGUGUUGGCGUAAUGGUAACGCGUCUCCCUCCUAGGGAGAAGACUGCGGGUUCGAGUCCUGUACGGAACG,≤ 0.5
